# Source: PubChem BioAssay
# Sampled rows, rich in hits. Any-hit rate of the full collection: about 2%.
# CRFR2-BP ag: agonists of human CRF-binding protein/CRF-R2 receptor complex; activation, % at 13.2 µM; AID 588473; 0.46% of 350,000 active; HEK293 CRF-R2/CRF-BP, calcium dye fluorescence (FLIPR); percent of saturating CRF peptide response;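 active means activation of at least 50%, plus an integration ratio under a set limit after plate pattern correction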
# CRFR2-BP antag: blocks CRF-induced signaling of the CRF-BP/CRF-R2 complex; 0.59% of 350,000 active; inhibition, % at 11.8 µM; HEK293 CRF-R2/CRF-BP, CRF-induced calcium fluorescence; AID 588475;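 active means inhibition of the ligand-induced calcium signal above about 50% at the single tested concentration, limit read from the data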
# GPR7 antagonist: human neuropeptides B/W receptor 1 antagonism | GPR7-expressing cells, fluorescence antagonist assay | inhibition, % at 4.4 µM | 1.1% of 290,000 active | AID 1861; in the data active means inhibition above about 16%, passing the limit was not always enough;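 further: cells stimulated with the agonist NPW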
# TRPN1 ag: activates the zebrafish TRPN1 channel. HEK293 zebrafish TRPN1-YFP, Fluo-8 calcium fluorescence; 100% = response to 87 µM carbachol. activation, % at 3 µM. 0.18% of 220,000 active;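 active means activation above its plate's cutoff, the mean activation of test wells on that plate plus 3 SD, cut at about 19% in these data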
#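 Control set: carbachol 87 µM as high control, DMSO as low control; system: HEK293 stable line with zebrafish TRPN1-YFP; read-out: % activation versus carbachol response; detection: intracellular calcium fluorescence with Fluo-8; doses: single test compound dose, 3 µM nominal, 0.3% DMSO; schedule: dye 1 h 37 °C plus 30 min RT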
# TRPML3 ag: human mucolipin-3 channel agonism; HEK293 TRPML3-YFP, Fluo-8 calcium fluorescence; 100% = the carbachol control signal; Q8TDD5; activation, % at 3 µM; 0.29% of 220,000 active;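 active means activation above its plate's cutoff, the mean activation of the plate's test wells plus 3 SD, cut at about 12% in these data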
# Target sequence (Q8TDD5 whole entry, looked up): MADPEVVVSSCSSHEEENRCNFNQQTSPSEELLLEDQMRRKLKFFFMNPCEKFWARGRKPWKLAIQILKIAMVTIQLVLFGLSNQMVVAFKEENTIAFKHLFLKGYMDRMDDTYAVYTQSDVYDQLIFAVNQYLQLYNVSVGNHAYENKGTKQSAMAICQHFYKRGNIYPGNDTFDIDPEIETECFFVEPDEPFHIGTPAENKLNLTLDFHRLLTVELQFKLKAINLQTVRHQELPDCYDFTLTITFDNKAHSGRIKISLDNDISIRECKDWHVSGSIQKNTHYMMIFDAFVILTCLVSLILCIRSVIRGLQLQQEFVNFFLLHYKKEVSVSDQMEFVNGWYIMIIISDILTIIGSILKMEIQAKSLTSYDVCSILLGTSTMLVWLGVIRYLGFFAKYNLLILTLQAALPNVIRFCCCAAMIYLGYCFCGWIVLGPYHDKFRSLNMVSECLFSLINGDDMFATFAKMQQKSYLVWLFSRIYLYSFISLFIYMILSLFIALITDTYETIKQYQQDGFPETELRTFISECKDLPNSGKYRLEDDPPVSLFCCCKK
#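 Test system – HEK293 line with stable expression of human TRPML3-YFP channel · Control set – carbachol 87 µM final as high control (100%), DMSO as low control (0%) · Signal – Fluo-8 calcium dye fluorescence, ex 470-495, em 515-575 nm · Incubation – 1-h 37 °C dye load, 5-s basal, 120-s post-compound reads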
# Hits are given with their value; . = inactive; / = no result given.
SMILES,CRFR2-BP ag,CRFR2-BP antag,GPR7 antagonist,TRPN1 ag,TRPML3 ag
CCCCN(C)C(=O)C1CCC(CNS(=O)(=O)c2ccc3c(c2)CC(C)N3C(=O)C2CC2)CC1 (configuration not stated),.,.,.,/,/
CC(=O)c1ccc(-c2cccs2)s1,.,64,.,.,.
Cc1noc(NS(=O)(=O)c2ccc(NC(=O)CS(=O)(=O)c3ccccc3)cc2)c1C,.,59.7,.,.,.
CCOC(=O)c1c(NC(=O)COC(=O)c2ncc(Cl)c(Cl)c2Cl)sc(C(=O)N(C)C)c1C,.,.,/,/,/
O=C(Cn1nc(CNc2ccc(Cl)cc2)[n+]2c1CCCCC2)c1ccccc1,.,.,.,.,.
Cn1ccnc1C1CCCCN1Cc1nc(Cc2cccc(C(F)(F)F)c2)no1 (configuration not stated),.,.,.,.,.
COCCN1Cc2cccc(C(=O)Nc3cc(OC)ccc3OC)c2C1=O,60.5,.,.,.,.
O=C(Nc1nnc(COc2ccc(Cl)cc2)s1)c1ccco1,.,.,.,.,.
CCN(CC)S(=O)(=O)c1ccc(C(=O)NCC2(N3CCOCC3)CCCCC2)cc1,.,.,/,/,/
Cc1n[nH]c(=O)c2c(NC(=O)COC(=O)/C=C/c3cccc(C(F)(F)F)c3)oc(C)c12,.,.,/,/,/
O=C(NCc1ccccn1)C1CCN(S(=O)(=O)c2cnc[nH]2)CC1,.,63,.,.,.
COc1ccc(S(=O)(=O)Nc2nc3ccccc3nc2NCc2ccc3c(c2)OCO3)cc1,.,56.8,.,.,.
O=C1C(Cl)=C(Nc2ccc(O)cc2)C(=O)c2ccccc21,.,86,38,.,.
O=C(O)c1ccc2c3c(cccc13)C(=O)N(c1ccccc1)C2=O,.,.,.,.,.
COc1ccc(C(CC(=O)NCc2ccco2)c2ccc(F)cc2)cc1 (configuration not stated),.,.,.,.,.
O=C1/C(=C\c2ccc(O)cc2)SC(=S)N1Cc1ccccc1,.,.,.,/,/
COC(=O)c1ccc(NC(=O)c2ccc(NC(=O)c3ccco3)cc2)cc1,.,.,.,/,/
COc1ccc(NC(=O)CS(=O)c2ccc(Cl)c(Cl)c2)cc1 (configuration not stated),.,.,.,/,/
COc1ccc(NC(=O)N(C)C[C@H]2Oc3ccc(NS(=O)(=O)c4c(C)noc4C)cc3C(=O)N([C@H](C)CO)C[C@@H]2C)cc1,.,.,/,/,/
CCCN1CNC(=S)N(Cc2ccccc2)C1,.,.,.,.,.
CCCCN1C(=O)C(CC(=O)NCC2CCCCC2)CC(C(=O)N(C(C)C)C(C)C)=C1C (configuration not stated),.,.,/,/,/
COc1cccc2c1CCC1=CC(=O)CCC12C (configuration not stated),.,.,/,/,/
COC(=O)C1C(c2ccccc2)C(C(=O)OCc2ccco2)C1c1ccccc1 (configuration not stated),.,59,.,.,.
COc1ccc(C(=O)NC2CC2)cc1OC1CCN(C(C)CSC)CC1 (configuration not stated),.,.,.,/,/
CC(C)=CCN1CCN(Cc2cn(C(C)C)c3ccccc23)CC1CCO (configuration not stated),.,.,.,/,/
SMILES,CRFR2-BP ag,CRFR2-BP antag,GPR7 antagonist,TRPN1 ag,TRPML3 ag
CCN1CC=C2C(C#N)=C(N)C(C#N)(C#N)C(CCc3ccccc3)C2C1 (configuration not stated),57,.,.,.,.
COc1ccc(NC(=O)CSc2nc3c(c(=O)n2-c2ccccc2OC)SCC3)cc1,.,.,.,.,.
CC[n+]1c(/C=C/C=C/N(C(C)=O)c2ccccc2)sc2ccccc21,157.5,.,.,.,.
O=c1c(-c2ccccc2)c(O)nc2ccccn12,.,.,19,.,.
CC(NS(=O)(=O)c1ccc(OCC(=O)NCc2ccncc2)cc1)c1ccccc1 (configuration not stated),.,.,.,/,/
COc1ccc(-c2ccc(C3C(C#N)=C(N)Oc4n[nH]c(C)c43)o2)cc1 (configuration not stated),171.2,.,.,.,.
COc1cccc(NC(=O)c2ccc(N3C(=O)C4CC=C(C)CC4C3=O)cc2)c1 (configuration not stated),.,.,.,/,/
CCC(=O)N1CCc2cc(S(=O)(=O)NCCC(=O)NC3CCCCCC3)ccc21,.,.,.,/,/
CCN1C(=O)c2cccc3c(Cl)ccc(c23)C1=O,.,.,.,.,.
CC(=O)OC1COC(OC2C(O)C(C)OC(OC3C(OC4CCC5(C)C(CCC6(C)C5CC=C5C7CC(C)(C)CCC7(C(=O)O)CCC56C)C4(C)CO)OCC(O)C3O)C2O)C(O)C1OC(C)=O (configuration not stated),/,/,.,123,95
C=C(C)Cn1c(=O)c2c(nc3n2CC(C)CN3Cc2ccccc2)n(C)c1=O (configuration not stated),.,87.5,.,/,/
CCOc1ccccc1NC(=O)COC(=O)C1COc2ccccc2O1 (configuration not stated),.,95,/,/,/
Cc1ccc(NC2=C(Cl)C(=O)c3ccccc3C2=O)cc1,.,91,.,.,.
Cc1cccnc1NC(=O)C(C)Oc1ccccc1 (configuration not stated),.,79.6,.,.,.
Cc1c(O)c(CN2CCCCC2)cc2c1oc(=O)c1ccccc12,.,59,.,.,.
O=C(O)c1cccc(N2C(=O)c3cccc4c(Cl)ccc(c34)C2=O)c1,.,.,.,.,.
O=C(CN1CCN(c2ccc(F)cc2)CC1)NCc1ccc(Cl)cc1,.,.,.,/,/
O=[N+]([O-])c1ccc(/C=N/N/C(=N/c2ccccn2)c2ccccn2)cc1,.,.,.,.,.
NC(=O)c1c(NC(=O)c2c(F)cccc2F)sc2c1CCN(Cc1ccccc1)C2,.,.,.,/,/
CCOC(=O)CC1C(=O)NCCN1c1nc2ccc(C)cn2c(=O)c1/C=C1\SC(=S)N(CC(C)C)C1=O (configuration not stated),189.1,.,.,31.8,.
C=C(C)COc1ccc(-c2[nH]ncc2Oc2ccccc2OC)c(O)c1,.,51,.,.,.
Cc1cccc(NC(=O)C2CC2c2ccccc2)c1C (configuration not stated),70,.,.,/,/
COc1ccc(N(CC(=O)NCCc2ccc(C)cc2)S(=O)(=O)c2c(C)noc2C)cc1,.,.,.,/,/
O=C(NCCc1cn2ccccc2n1)C1CCCCC1,.,.,19.4,.,.
Cc1ccc(OCCNC(=O)C2CC(=O)N(Cc3ccccc3)C2)cc1 (configuration not stated),.,.,/,/,/
SMILES,CRFR2-BP ag,CRFR2-BP antag,GPR7 antagonist,TRPN1 ag,TRPML3 ag
O=C1c2ccccc2-c2onc3ccc(NCc4ccco4)c1c23,147.8,.,.,.,.
Cc1ccc(S(=O)(=O)c2nc(S(C)(=O)=O)sc2N2CCOCC2)cc1,.,94.9,.,/,/
O=[N+]([O-])c1ccc(Oc2ccc(S(=O)(=O)Nc3ccccc3)cc2)cc1,.,.,58,21,.
Clc1nc(Nc2ccc(N3CCOCC3)cc2)c2ccccc2n1,.,.,.,.,.
CCOC(=O)/C=C/S(=O)(=O)c1ccc(NC(C)=O)cc1,.,.,18,.,.
CCOC(=O)N1CCN(C(=S)NC)CC1,.,.,.,.,.
Cc1cc(C)n2nc(SCC(=O)N3CCN(c4ccccc4)CC3)nc2n1,.,.,/,/,/
Cn1ccnc1C(O)c1ccccc1 (configuration not stated),.,.,.,.,.
C/C=C(/C)C(=O)OC1CC(C)(C)C[C@H]2C3=CC[C@@H]4[C@@]5(C)CCC(O[C@@H]6O[C@@H](C(=O)O)[C@@H](O)C(O[C@@H]7OC[C@H](O)[C@@H](O)[C@@H]7O[C@@H]7OC(CO)C(O)[C@@H](O)[C@@H]7O)C6O[C@@H]6OC(CO)C(O)C(O)C6O)[C@@](C)(CO)[C@@H]5CC[C@]4(C)[C@]3(C)CC(O)[C@@]12CO (some centres not stated),112,.,/,/,/
